Experimental findings from ChEMBL document CHEMBL1145963, “Identification, synthesis, and activity of novel blockers of the voltage-gated potassium channel Kv1.5” (J Med Chem, 2003) are described below.

The target of series [1] is T1, Potassium voltage-gated channel subfamily A member 5 (Homo sapiens, UniProt P22460). Nature of the series: Inhibition of human voltage-gated potassium channel subunit Kv1.5 expressed in Xenopus oocytes. Type of series: cell-based, Oocyte. Summed up:
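Compounds came from a 10 mM DMSO stock diluted into ND96. Read-out was percent inhibition of the compound-free control current. For IC50, 3–4 concentrations were each tested at least twice and fitted with a variable-slope Hill equation.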

The target of series [2] is T1, Potassium voltage-gated channel subfamily A member 5. In words: Inhibition of human voltage-gated potassium channel subunit Kv1.5 expressed in Xenopus oocytes at 10 uM. Type of series: cell-based. The conditions noted are these: Oocyte. Summed up: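 Human Kv1.5 cRNA (0.2–0.5 ng) was injected into Xenopus oocytes kept at 18 °C. […] Compounds came from a 10 mM DMSO stock diluted into ND96. Read-out was percent inhibition of the compound-free control current. For IC50, 3–4 concentrations were each tested at least twice and fitted with a variable-slope Hill equation.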

The next series has as its target hERG (KCNH2) (Homo sapiens, UniProt Q12809). In words: Inhibition of human Potassium channel HERG expressed in Xenopus oocytes at 10 uM. Type of series: cell-based, Oocyte. The conditions noted are these: Xenopus oocytes expressing human hERG.
In series [3] the target is Potassium voltage-gated channel subfamily A member 3 (Homo sapiens, UniProt P22001). In words: Inhibition of human voltage-gated potassium channel subunit Kv1.3 expressed in Xenopus oocytes. The series is classed as cell-based, Oocyte. Summed up: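 Kv1.3 was expressed in Xenopus oocytes and recorded by two-microelectrode voltage clamp, handled like the Kv1.5 assay. Compounds were diluted from a 10 mM DMSO stock into ND96 superfusate. Percent inhibition of the control current at 3–4 concentrations was fitted with a variable-slope dose–response equation to give IC50.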

The structures appear in SMILES notation. pIC50: −log10 of the molar value. Where “and” joins values, the source holds several entries; their conditions need not be identical. Equal entries are not always repeated.

T1 sequence (P22460 whole entry): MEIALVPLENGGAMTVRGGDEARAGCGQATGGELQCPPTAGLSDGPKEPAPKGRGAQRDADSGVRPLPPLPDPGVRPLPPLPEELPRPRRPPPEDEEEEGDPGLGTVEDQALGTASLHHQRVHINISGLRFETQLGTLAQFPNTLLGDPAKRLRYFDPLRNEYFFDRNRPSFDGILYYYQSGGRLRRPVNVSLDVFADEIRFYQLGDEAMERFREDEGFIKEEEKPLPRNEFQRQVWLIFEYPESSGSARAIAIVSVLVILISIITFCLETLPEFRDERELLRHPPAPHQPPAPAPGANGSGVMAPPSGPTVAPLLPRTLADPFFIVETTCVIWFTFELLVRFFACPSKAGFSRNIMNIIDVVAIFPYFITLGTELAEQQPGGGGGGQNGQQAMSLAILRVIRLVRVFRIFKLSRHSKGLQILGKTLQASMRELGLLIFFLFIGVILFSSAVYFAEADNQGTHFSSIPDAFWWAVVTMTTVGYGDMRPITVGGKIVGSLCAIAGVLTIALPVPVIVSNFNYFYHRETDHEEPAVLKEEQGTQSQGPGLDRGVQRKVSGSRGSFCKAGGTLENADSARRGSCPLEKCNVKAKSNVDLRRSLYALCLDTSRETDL
Chain of Potassium voltage-gated channel subfamily A member 3 (P22001 whole entry): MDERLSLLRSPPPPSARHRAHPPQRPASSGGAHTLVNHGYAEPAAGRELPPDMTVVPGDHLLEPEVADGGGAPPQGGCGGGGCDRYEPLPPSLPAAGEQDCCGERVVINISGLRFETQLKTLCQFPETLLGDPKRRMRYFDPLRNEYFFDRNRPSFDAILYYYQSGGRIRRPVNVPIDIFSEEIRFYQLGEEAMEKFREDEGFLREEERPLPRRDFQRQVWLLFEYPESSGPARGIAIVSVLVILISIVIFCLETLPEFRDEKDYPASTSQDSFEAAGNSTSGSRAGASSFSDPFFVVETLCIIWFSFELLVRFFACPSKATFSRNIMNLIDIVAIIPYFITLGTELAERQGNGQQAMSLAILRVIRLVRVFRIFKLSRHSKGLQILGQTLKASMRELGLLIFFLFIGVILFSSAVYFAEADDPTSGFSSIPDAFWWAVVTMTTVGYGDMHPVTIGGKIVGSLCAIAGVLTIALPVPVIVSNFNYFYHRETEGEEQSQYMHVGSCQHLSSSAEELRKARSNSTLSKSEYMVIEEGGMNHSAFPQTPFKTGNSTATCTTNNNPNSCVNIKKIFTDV
Chain of hERG (KCNH2) (Q12809 whole entry): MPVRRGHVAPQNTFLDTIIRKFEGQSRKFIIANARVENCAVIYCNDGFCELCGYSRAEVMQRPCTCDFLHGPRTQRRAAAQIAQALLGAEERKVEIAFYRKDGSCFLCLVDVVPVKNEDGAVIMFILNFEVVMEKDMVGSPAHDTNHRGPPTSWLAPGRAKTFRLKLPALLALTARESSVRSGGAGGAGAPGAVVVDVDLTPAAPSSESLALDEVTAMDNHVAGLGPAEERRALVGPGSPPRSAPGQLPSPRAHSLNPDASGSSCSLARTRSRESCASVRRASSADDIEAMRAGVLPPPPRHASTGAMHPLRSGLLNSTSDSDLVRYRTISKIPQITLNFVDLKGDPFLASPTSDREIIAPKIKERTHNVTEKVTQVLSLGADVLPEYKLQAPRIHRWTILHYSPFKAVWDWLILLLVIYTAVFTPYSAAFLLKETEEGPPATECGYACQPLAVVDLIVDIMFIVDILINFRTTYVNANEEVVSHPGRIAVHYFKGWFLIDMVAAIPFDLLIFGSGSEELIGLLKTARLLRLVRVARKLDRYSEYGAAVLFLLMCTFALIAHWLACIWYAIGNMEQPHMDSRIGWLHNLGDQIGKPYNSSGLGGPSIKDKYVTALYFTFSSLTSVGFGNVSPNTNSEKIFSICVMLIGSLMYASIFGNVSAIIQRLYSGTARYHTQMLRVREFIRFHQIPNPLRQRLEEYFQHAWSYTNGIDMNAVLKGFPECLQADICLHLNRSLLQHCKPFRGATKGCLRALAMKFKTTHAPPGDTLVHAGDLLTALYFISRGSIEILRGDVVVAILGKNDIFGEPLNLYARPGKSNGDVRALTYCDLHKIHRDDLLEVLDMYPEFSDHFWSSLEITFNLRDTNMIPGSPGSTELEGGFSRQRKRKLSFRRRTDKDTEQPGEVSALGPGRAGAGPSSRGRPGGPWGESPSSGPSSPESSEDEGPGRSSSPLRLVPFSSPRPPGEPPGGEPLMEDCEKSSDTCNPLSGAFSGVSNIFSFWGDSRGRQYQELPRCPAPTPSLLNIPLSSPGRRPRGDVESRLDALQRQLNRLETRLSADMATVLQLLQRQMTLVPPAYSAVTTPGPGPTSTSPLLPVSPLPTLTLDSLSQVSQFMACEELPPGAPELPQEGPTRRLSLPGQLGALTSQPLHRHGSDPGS

A word on the pIC50: it is the IC50 on a negative log10 scale, so that one unit is a factor of ten. Read a low pIC50 as a high IC50. In the case of `C[C@@H](CC(=O)NCc1ccccc1-c1ccccc1C(=O)NCCc1ccccn1)c1ccccc1`, the negative logarithm of the IC50 (pIC50) in series [1] is 6.00.

By inhibition is commonly meant how much of the control response was suppressed. A higher inhibition goes with a response far below the control. Take `CC(C)CCOC(=O)c1ccccc1-c1ccccc1CNC(=O)OCc1ccccc1`: in series [2], the inhibition stood at 8%.

On to `CC(C)CCNC(=O)c1ccccc1-c1ccccc1CNCCc1ccccc1`, for which the pIC50 in series [1] is 5.40.

On to `CC(C)CCNC(=O)c1ccncc1-c1ccccc1CNC(=O)OCc1ccccc1`, for which the pIC50 in series [1] is 4.92. Compared with the last molecule, the pIC50 is 0.48 log units lower.

For the molecule `Cc1cccc(CNC(=O)OCc2ccccc2)c1-c1c(C)cccc1C(=O)NCCc1ccccn1`, in series [1], the negative-log IC50 (pIC50) is 5.77.

On to `Cc1cccc(CNC(=O)OCc2ccccc2)c1-c1c(C)cccc1C(=O)NCCC(C)C`, for which the negative-log IC50 (pIC50) in series [1] is 6.00 and 5.89.

For the molecule `C[C@H](OC(=O)NCc1ccccc1-c1ccccc1C(=O)NCCc1ccccn1)c1ccccc1`, testing at 10 µM on hERG (KCNH2) gave an inhibition of 11%. In addition, the pIC50 in series [3] is 6.30.

The molecule `O=C(NCc1ccccc1-c1ccccc1C(=O)NCCc1ccccn1)OCc1ccccc1` came in with an inhibition at 10 µM at hERG (KCNH2) of 7%. This molecule also had a negative-log IC50 (pIC50) in series [3] of 5.64.

Regarding `O=C(NCc1ccccc1-c1ccccc1C(=O)NCc1ccc(F)cc1F)OCc1ccccc1`, the pIC50 in series [1] was 5.92.

For `CN(C)CC(C)(C)CNC(=O)c1ccccc1-c1ccccc1CNC(=O)OCc1ccccc1`, the pIC50 in series [1] was 5.66. Compared with the last molecule, the pIC50 is 0.26 log units lower.

In the case of `CC(C)CCNC(=O)c1cccnc1-c1ccccc1CNC(=O)OCc1ccccc1`, the negative logarithm of the IC50 (pIC50) in series [1] was 5.11.

`O=C(NC1CCCCC1)c1cccc2cccc(NS(=O)(=O)c3ccc(Cl)cc3)c12` had a pIC50 in series [1] of 5.02.

`CC(C)CCNC(=O)c1ccccc1-c1ccncc1CNC(=O)OCc1ccccc1` showed a negative-log IC50 (pIC50) in series [1] of 5.15.

With `COc1ccc(S(=O)(=O)NC(=O)NCc2ccccc2-c2ccccc2C(=O)NCc2ccc(F)cc2F)cc1`, the inhibition in series [2] was found to be 7%.
